TRPC6 act = mouse TRPC6 channel activation; Q61143; HEK293-TRPC6 membrane potential dye fluorescence; stronger effect = higher value; B-score at 10 µM; 310,000 tested, 0.13% active; AID 2550;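 active means B-score of the integrated fluorescence ratio above library mean plus 3 SD, and starting fluorescence ratio within library mean plus 5 SD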;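 further: higher score means more depolarization so channel activation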
TRPC4 block = blocks the mouse TRPC4 cation channel; 300,000 tested, 0.39% active; HEK293 TRPC4beta/mu-opioid, DAMGO-evoked Fluo4 calcium flux; stronger effect = lower value; B-score at 10 µM;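 active means B-score over 3 SD under the library average, no early fluorescence shift, positive overall ratio signal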
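Signal: kinetic Fluo4 fluorescence imaging of calcium influx. Material: stable TRPC4beta/mu-opioid receptor HEK293 cells. Probe or stimulus: DAMGO in two steps, submaximal then maximal.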
TRPC4 agonist = activators of mouse TRPC4 channel; HEK293 TRPC4beta/mu-opioid, Fluo4 calcium fluorescence; stronger effect = higher value; 310,000 tested, 0.49% active; B-score at 10 µM;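 active means B-score above 5 SD of library B-scores, and initial fluorescence ratio not above library mean plus 5 SD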;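 further: positive B-score marks a calcium rise read as TRPC4 activation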
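Test system: HEK293 cells stably co-expressing mouse TRPC4beta and mu-opioid receptor | Schedule: Fluo4 dye loading 45 min at room temperature, 110 s recording | Measured by: Kinetic Fluo4 calcium fluorescence, 5 s baseline at 1 Hz | Evaluation: B score of integrated ratio | Controls: Buffer (low) and maximal DAMGO (high)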
TRPC4 potent = allosteric potentiators of mouse TRPC4 channel. Q9QUQ5. HEK293 TRPC4beta/mu-opioid, DAMGO EC20, Fluo-4 Ca2+ flux; stronger effect = higher value. B-score at 10 µM. 310,000 tested, 0.42% active. AID 2227;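 active means B-score of calcium response area above 5 SD of library B-scores, with initial fluorescence ratio within 5 SD of library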;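 further: B-score of integrated fluorescence ratio over time as area under calcium response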
TRPC6 inhibitor = mouse TRPC6 channel inhibition; B-score at 10 µM; Q61143; HEK293-TRPC6, membrane potential dye, ACh-evoked depolarization; stronger effect = lower value; 310,000 tested, 1.1% active;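 active means B-score under library mean minus 3 SD, initial fluorescence not abnormally high, positive integrated signal ratio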;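 further: B-score derived from integrated fluorescence ratio over the kinetic read; more negative B-score means stronger inhibition of depolarization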
TRPC4 sel inh 2 = second check of whether TRPC6 inhibitors also affect mouse TRPC4. shares compounds with TRPC6 inhibitor. HEK293 TRPC4/MOR, membrane potential dye fluorescence; channel activated by saturating DAMGO dose. inhibition, % at 10 µM. 920 tested, 42% active;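 active means compounds whose fluorescence signal differed from control wells by over 3 SD, either direction, in both duplicate plates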
TRPC4 spec = selectivity of TRPC6 inhibitors: effect on mouse TRPC4. shares compounds with TRPC6 inhibitor. HEK293 TRPC4/mu-opioid, membrane potential fluorescence. activity change, negative = inhibition, % at 10 µM. 920 tested, 61% active. AID 2777;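 active means rise or fall in signal beyond 3 SD of buffer-only wells in both replicate plates, either sign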;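 further: integrated kinetic ratio of fluorescence range over baseline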
HEK293 MPD ctr 2-1 = second counter-screen for TRPC6 inhibitors: parental HEK293 cells | parental HEK293 membrane potential dye fluorescence; maximal acetylcholine challenge after compound addition | 920 tested, 31% active | AID 2779 | shares compounds with TRPC6 inhibitor | signal change vs control, % at 10 µM;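 active means membrane potential signal moving either way by over 3 SD of the maximum-effect control, in both duplicate plates, meaning non-specific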
HEK293 MPD ctr-1 = parental HEK293 nonspecific activity of TRPC6 inhibitors; shares compounds with TRPC6 inhibitor; parental HEK293 membrane potential dye fluorescence; membrane potential signal change, % at 10 µM; 920 tested, 60% active; AID 2780;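 active means membrane potential signal shifting up or down by more than 3 SD of buffer-only wells, on both duplicate plates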
HEK293 MPD ctr-2 = parental HEK293 nonspecific activity of TRPC6 modulators. 2,400 tested, 51% active. membrane potential dye fluorescence. shares compounds with TRPC6 inhibitor. membrane potential signal change, % at 10 µM;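 active means membrane potential signal moves up or down beyond 5 SD from buffer-only wells, on both duplicate plates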
HEK293 MPD ctr 2-2 = second check of TRPC6 modulator effects in parental HEK293 cells. shares compounds with TRPC6 inhibitor. membrane potential dye fluorescence; after compound, maximal acetylcholine stimulation. inhibition, % at 10 µM. 2,400 tested, 14% active. AID 488926;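 active means membrane potential signal drops by more than 5 SD from the mean control signal, in both duplicate plates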;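 further: plate controls were acetylcholine ECmax control wells for no effect and buffer only wells for full effect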
TRPC4/MOR mod = mouse TRPC4 off-target activity of TRPC6 modulators; shares compounds with TRPC6 inhibitor; HEK293 TRPC4/mu-opioid, membrane potential fluorescence; percent change from control (negative = decrease, positive = increase), % at 10 µM; 2,400 tested, 69% active; AID 488927;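 active means membrane potential signal moved up or down beyond 5 SD of buffer control wells, in both duplicate plates, actives on both sides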;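 further: plate controls were assay buffer wells for no effect and DAMGO maximal-effect wells for full effect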
TRPC4/MOR inh 2 = mouse TRPC4 off-target activity of TRPC6 modulators, second screen | shares compounds with TRPC6 inhibitor | HEK293 TRPC4/mu-opioid, membrane potential dye fluorescence; stimulated with maximal-effect DAMGO | inhibition, % at 10 µM | 2,400 tested, 55% active | AID 488928;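 active means drop in membrane potential signal beyond 5 SD of the control wells in both duplicate plates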;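 further: TRPC4 counter screen for TRPC6 hits run under conditions tuned for TRPC6 not TRPC4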
TRPC6 block conf = mouse TRPC6 inhibitor confirmation | shares compounds with TRPC6 inhibitor | inhibition, % at 10 µM | 3,300 tested, 43% active | HEK293-TRPC6, membrane potential dye, ACh-evoked depolarization;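 active means fluorescence ratio falls more than 5 SD below the full-stimulation control mean, in both duplicate runs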;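 further: integrated fluorescence ratio of peak minus minimum over baseline after agonist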
TRPC6 act confirm = mouse TRPC6 activator confirmation. shares compounds with TRPC6 inhibitor. HEK293-TRPC6 membrane potential dye fluorescence, FDSS. activation, % at 10 µM. 2,800 tested, 11% active. AID 488961;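 active means ratio signal rise beyond 5 SD above unstimulated control wells' mean, seen in both duplicate runs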;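 further: plate controls were buffer EC0 wells for no effect and acetylcholine ECmax response for full effect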
* hit, by the source's call; i = inactive; . = no result given. The list is not random: actives were taken first. Their share in the collection is about 2.3%.

SMILES	TRPC6 act	TRPC4 block	TRPC4 agonist	TRPC4 potent	TRPC6 inhibitor	HEK293 MPD ctr-2	HEK293 MPD ctr 2-2	TRPC4/MOR mod	TRPC4/MOR inh 2	TRPC6 block conf	TRPC6 act confirm	others
CCCCCC(=O)NC(=S)Nc1ccc2oc(=O)ccc2c1	i	i	i	i	-6.4*	i	i	-14%*	i	i	i
C=CCOc1c(CNC2CCCC2)cc(Cl)cc1OC	i	-6*	i	i	-5.4*	431%*	151%*	99%*	90%*	95%*	.
CC(C)(C)C(=O)O/N=C(\N)COc1cccc(Cl)c1	i	i	i	i	i	.	.	.	.	.	.
O=Cc1ccc(OCC(=O)Nc2ccccc2C(F)(F)F)cc1	i	i	i	i	i	.	.	.	.	.	.
Cc1ccc(S(=O)(=O)NCCNC(=O)c2ccc(C)nc2)cc1	i	i	i	i	-6.3*	i	i	i	i	i	.
CCOC(=O)c1sc2ncnc(N3CCN(C(=O)OCC)CC3)c2c1C	i	i	i	i	i	.	.	.	.	.	.
COc1ccc(Oc2c(C(F)(F)F)oc3cc(OCC(=O)O)ccc3c2=O)cc1	i	i	i	i	-5.2*	i	i	i	i	i	i
O=C(NC1CCCCC1)C1CCCN1S(=O)(=O)c1ccc(F)cc1 (stereo not drawn)	i	i	i	i	-8.1*	.	.	.	.	i	i	TRPC4 sel inh 2=i;TRPC4 spec=i;HEK293 MPD ctr 2-1=i;HEK293 MPD ctr-1=i
COc1ccc(CN2C(=O)c3cccnc3C2=O)cc1S(=O)(=O)N(C)c1cccc(C)c1	i	i	i	i	i	.	.	.	.	.	.
O=C1N/C(=N\S(=O)(=O)c2ccccc2)S/C1=C\c1cc([N+](=O)[O-])ccc1O	27*	i	i	i	i	249%*	i	46%*	i	i	160%*
COc1ccc(NC(=O)CCCCCN2C(=O)[C@@H]3Cc4ccccc4CN3C2=O)cc1Cl	i	i	i	i	-7.4*	i	i	i	i	i	i
Cc1csc2cc(-c3cccc([N+](=O)[O-])c3)c(-c3cccc([N+](=O)[O-])c3)c[n+]12	i	i	i	i	-6.1*	-310%*	66%*	-52%*	55%*	69%*	i
COC(=O)c1cc(OC(=O)c2ccc(=O)[nH]c2)cc(C(=O)OC)c1	i	i	i	i	i	.	.	.	.	.	.
O=c1oc2ccccc2c(N2CCCCC2)c1CN1CCCCC1	i	i	i	i	-5.1*	106%*	i	26%*	i	i	.
O=C(/C=C\c1ccccc1OC(=O)c1ccccc1F)c1cc2ccccc2o1	i	i	i	i	-7.1*	.	.	.	.	i	i	TRPC4 sel inh 2=i;TRPC4 spec=i;HEK293 MPD ctr 2-1=i;HEK293 MPD ctr-1=i
CCCCc1ccc(NC(=O)CN2C(=O)C3CCCCC3C2=O)cc1 (stereo not drawn)	i	i	i	i	i	.	.	.	.	.	.
Cc1ccc2sc(N3CCN(C(=O)C4=COCCO4)CC3)nc2c1C	i	i	i	i	-5.4*	i	i	17%*	i	68%*	.
CN1CCN(C(=O)Nc2ccccc2)CC1	i	i	i	i	i	.	.	.	.	.	.
O=C(O)COc1ccccc1C(Nc1cccnc1)c1cc(Cl)c2cccnc2c1O (stereo not drawn)	i	i	i	i	i	.	.	.	.	.	.
COc1cc(OC)c(OC)cc1CNC(=O)c1cc(=O)[nH]c2ccccc12	i	i	i	i	i	.	.	.	.	.	.
Cc1cc(C)c[n+](-c2[nH]c(=O)sc2/C=N/N=C(\[O-])c2cccnc2)c1	i	i	i	i	i	.	.	.	.	.	.
CCCCc1n[nH]c2c1/C(=N/OCC)CC(C)(C)C2	i	i	i	i	i	.	.	.	.	.	.
O=C(CCS(=O)(=O)c1ccccc1Cl)NCCC1=CCCCC1	i	i	i	i	i	.	.	.	.	.	.
CCCCCCCCCCn1ccc(=N)cc1	i	i	i	i	-9.1*	.	.	.	.	56%*	i	TRPC4 sel inh 2=i;TRPC4 spec=i;HEK293 MPD ctr 2-1=i;HEK293 MPD ctr-1=i
NS(=O)(=O)c1ccc(NN=C2CCN(Cc3ccccc3)CC2)c([N+](=O)[O-])c1	i	i	i	17*	-5.7*	i	i	i	i	i	i
CCN(CC)S(=O)(=O)c1ccc(O)c(C(=O)OCC(=O)N2CCCC2)c1	i	i	i	i	i	.	.	.	.	.	.
COc1ccc(CN2CCSCC2)c(C)c1C	i	i	i	i	i	.	.	.	.	.	.
Cc1ccc(SC(=O)c2c([N+](=O)[O-])c(C)nn2C)cc1	i	i	i	i	-7.2*	.	.	.	.	76%*	i	TRPC4 sel inh 2=i;TRPC4 spec=i;HEK293 MPD ctr 2-1=-5.5%*;HEK293 MPD ctr-1=i
CCN(Cc1nc(-c2cccc(C)c2)no1)C(=O)c1ccco1	i	i	i	i	i	.	.	.	.	.	.
Cn1cc(CN2CCCC(CO)(Cc3cccc(Cl)c3)C2)cn1 (stereo not drawn)	i	i	i	i	i	.	.	.	.	.	.
